Results collected from several papers.
Each line is one published result; the experiments were not run side by side.
Target: Wee1-like protein kinase (WEE1, Homo sapiens, UniProt P30291)

Compound | assay | setting | remaining binding [%]
COc1ccnn2ncc(-c3ccnc(N(C)C)n3)c12 | binding | 1 µM | 100
Cn1nc(C(=O)NCc2ccc(C(=O)O)cc2)cc1-c1ccc2[nH]ccc2c1 | cell-free assay, competition with immobilised ligand | 0.1 µM | 100
Nc1ncc2c(n1)-c1c([nH]c3ccc(C#CC4CC4)cc13)CCCC2 | binding, competition with immobilised ligand | 1 µM | 87
F[C@@H]1CCN(c2nccc(-c3cnn4ncccc34)n2)C1 | binding | 1 µM | 100
COc1ncc2cc3ccccc3nc2c1C#N | cell-free assay, competition with immobilised ligand | 5 µM | 98
COc1cnc(Nc2cccc(S(N)(=O)=O)c2)nc1N1CCN(c2ccccc2)CC1 | binding, competition with immobilised ligand | 1 µM | 100
CCCOc1ccc([C@@H]2[C@@H](C(=O)O)[C@H](c3ccc4c(c3)OCO4)CN2CC(=O)Nc2c(CC)cccc2CC)cc1 | cell-free assay, competition with immobilised ligand | 1 µM | 95
Cc1cnn2ncc(-c3ccnc(N(C)C)n3)c2c1 | binding | 1 µM | 100
CCC(=O)N[C@H]1CC[C@@H](C(=O)N(C)c2ccc(-c3nc4ccccc4o3)cc2)C1 | cell-free assay, competition with immobilised ligand | 1 µM | 100
C=CC(=O)N1CCC(C(=O)NCC(=O)N2CCN(c3nc(-c4cnc(N)nc4C(F)F)nc(N4CCOCC4)n3)CC2)CC1 | binding, competition with immobilised ligand | 1 µM | 89
FC(F)(F)Oc1cccc(-c2cnc3ccc(-c4ccncc4)nn23)c1 | binding, competition with immobilised ligand | 5 µM | 90
CN(c1ccnc(CNc2nc(Nc3ccc4c(c3)CC(=O)N4)ncc2C(F)(F)F)n1)S(C)(=O)=O | cell-free assay, competition with immobilised ligand | 1 µM | 13
C[C@@H]1CCN(c2nccc(-c3cnn4ncccc34)n2)C1 | binding | 1 µM | 100
O=C(NCC1CCOCC1)c1n[nH]cc1NC(=O)c1c(F)cccc1F | binding, competition with immobilised ligand | 1 µM | 97
CN(C)c1nccc(-c2cnn3ncccc23)n1 | binding | 1 µM | 80
Cc1cnc(Nc2ccc(C(=O)N3CCC(N4CCCC4)CC3)cc2)nc1-c1cc2ccccc2s1 | binding, competition with immobilised ligand | 1 µM | 4.2
N[C@H]1CCN(c2nccc(-c3cnn4ncccc34)n2)C1 | binding | 1 µM | 68
Cc1nccc(COC(=O)N2C[C@@H]3[C@@H](CNC(=O)c4ccc5[nH]nnc5c4)[C@@H]3C2)n1 | cell-free assay, competition with immobilised ligand | 1 µM | 100
O=C(c1ccc(Nc2nccc(-c3cc4ccccc4s3)n2)cc1)N1CCC(N2CCCC2)CC1 | binding, competition with immobilised ligand | 1 µM | 83
CN(C)c1nccc(-c2cnc3ncccn23)n1 | binding | 1 µM | 100
FC(F)(F)c1ccc2c(c1)nc(-c1cccnc1)n2C1CC1 | cell-free assay, competition with immobilised ligand | 1 µM | 93
O=C(NCCCN1CCOCC1)c1ccc(Nc2nccc(-c3cc4ccccc4s3)n2)cc1 | binding, competition with immobilised ligand | 1 µM | 67
